The text below walks through data of ChEMBL document CHEMBL1125435, “Synthesis and biological activity of open-chain analogues of 5,6,7,8-tetrahydrofolic acid--potential antitumor agents” (J Med Chem, 1992).

The test system of experiment [1] is MCF7. The experiment can be described thus: In vitro inhibition of growth of MCF-7 human breast adenocarcinoma using 72 hours continuous exposure. It counts as functional, cell-based. The procedure, abridged:
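ATCC MCF-7 cells grown in RPMI 1640 with 10 nM calcium leucovorin as folate source, 10% dialyzed fetal calf serum, penicillin, streptomycin and sodium pyruvate (110 μg/mL). Cells seeded at 15000/well, preincubated 24 h at 37 °C, then exposed 72 h (37 °C, 5% CO2), triplicate per concentration. Growth read by MTT reduction, formazan dissolved in DMSO, A570 (reference 750 nm), against a cell-number standard curve.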

Experiment [2] relates to MOLT-4. The experiment can be described thus: Compound was evaluated for inhibition of [3H]methotrexate uptake into MOLT-4 cells. The conditions noted are these: Homo sapiens. It counts as functional, cell-based.
Experiment [3] concerns the target GAR transformylase (Sus scrofa). Nature of the experiment: In vitro inhibition of hog liver GAR transformylase with (6R)-10-formyl-FH4 as cofactor.
For experiment [4], the system named is MOLT-4. The experiment can be described thus: In vitro inhibitory activity against MOLT-4 T-cell leukemia cell AICAR transformylase. Format: functional, cell-based, Homo sapiens. The conditions noted are these: for IC50: Homo sapiens, MOLT-4.

Take `Nc1nc(N)c(CCCCc2ccc(C(=O)N[C@@H](CCC(=O)O)C(=O)O)cc2)c(=O)[nH]1` [DIDEAZAACYCLOTETRAHYDROFOLIC ACID]: the IC50 in experiment [1] was 61 nM; in experiment [2] it was 900 nM.
Taken in the same sequence, the figures for `Nc1nc(O)c2c(n1)NCC(CCc1ccc(C(=O)NC(CCC(=O)O)C(=O)O)cc1)C2` (stereo unspecified) were 18 nM and 1500 nM.
In the case of `COc1cc(C(=O)NC(CCC(=O)O)C(=O)O)ccc1NCCCc1c(N)nc(N)nc1O` (stereo unspecified), the IC50 in experiment [1] was 5000 nM; in experiment [2] it was 1000 nM.
For `Nc1nnc(C2CCN(c3ccc(C(=O)NC(CCC(=O)O)C(=O)O)cc3)C2=O)c(O)n1` (stereo unspecified), in that order: > 100000 nM and > 100000 nM.
In the case of `Nc1nc(N)c(CCCNc2ccc(C(=O)N[C@@H](CCC(=O)O)C(=O)O)cc2)c(O)n1`, the IC50 turned out to be 1200 nM in experiment [2] and 3000 nM in experiment [3].
For `Nc1nc(N)c(CCCNc2ccc(C(=O)NC(CCC(=O)O)C(=O)O)cc2F)c(O)n1` (stereo unspecified), the IC50 in experiment [1] came out at 63 nM; in experiment [2], 1000 nM; in experiment [4], 133000 nM.
On to `Cc1cc(C(=O)NC(CCC(=O)O)C(=O)O)ccc1NCCCc1c(N)nc(N)nc1O` (stereo unspecified), for which the IC50 in experiment [1] turned out to be 250 nM; in experiment [2], 1300 nM.
With `Nc1nc(N)c(CCCNc2ccc(C(=O)NC(CCC(=O)O)C(=O)O)c(Cl)c2)c(O)n1` (stereo unspecified), the IC50 came to 115 nM in experiment [1], 700 nM in experiment [2] and 182000 nM in experiment [4].
With `Nc1nc(N)c(CCCOc2ccc(C(=O)NC(CCC(=O)O)C(=O)O)cc2)c(O)n1` (stereo unspecified), the IC50 came out at 85 nM in experiment [1] and 1100 nM in experiment [2].
As for `Nc1nc(N)c(CCCCNc2ccc(C(=O)NC(CCC(=O)O)C(=O)O)cc2)c(O)n1` (stereo unspecified), the IC50 in experiment [1] worked out at 5000 nM; in experiment [2] it was 1500 nM.
Turning to `Nc1nc(N)c(CCCNc2ccc(C(=O)NC(CCC(=O)O)C(=O)O)c(F)c2)c(O)n1` (stereo unspecified), the IC50 in experiment [1] came out at 33 nM; in experiment [2], 700 nM; in experiment [4], 79300 nM.
Take `Nc1ncnc(O)c1CCCNc1ccc(C(=O)NC(CCC(=O)O)C(=O)O)cc1` (stereo unspecified): the IC50 is > 50000 nM in experiment [1] and 2000 nM in experiment [2]. Moreover, the Inhibition in experiment [4] turned out to be 26%.
With `Nc1nc(N)c(CCCSc2ccc(C(=O)NC(CCC(=O)O)C(=O)O)cc2)c(O)n1` (stereo unspecified), the IC50 in experiment [1] is 23 nM; in experiment [2], 800 nM; in experiment [4] it was 25800 nM.
